Measurements taken from ChEMBL document CHEMBL1154537, “Synthesis and evaluation of pyrido-thieno-pyrimidines as potent and selective Cdc7 kinase inhibitors” (Bioorg Med Chem Lett, 2009).
The source made the active and inactive calls. No cut-off for these calls is given here.

Assays:
[1] = Solubility at pH 6.5; format: physicochemical; settings: buffer
[2] = target: T1, CDC7/DBF4 (Cell division cycle 7-related protein kinase/Activator of S phase kinase) (Homo sapiens, UniProt O00311); assay: Inhibition of human recombinant Cdc7/Dbf4 by IMAP assay; format: protein-complex assay
T1 sequence (Q9UBU7 whole entry): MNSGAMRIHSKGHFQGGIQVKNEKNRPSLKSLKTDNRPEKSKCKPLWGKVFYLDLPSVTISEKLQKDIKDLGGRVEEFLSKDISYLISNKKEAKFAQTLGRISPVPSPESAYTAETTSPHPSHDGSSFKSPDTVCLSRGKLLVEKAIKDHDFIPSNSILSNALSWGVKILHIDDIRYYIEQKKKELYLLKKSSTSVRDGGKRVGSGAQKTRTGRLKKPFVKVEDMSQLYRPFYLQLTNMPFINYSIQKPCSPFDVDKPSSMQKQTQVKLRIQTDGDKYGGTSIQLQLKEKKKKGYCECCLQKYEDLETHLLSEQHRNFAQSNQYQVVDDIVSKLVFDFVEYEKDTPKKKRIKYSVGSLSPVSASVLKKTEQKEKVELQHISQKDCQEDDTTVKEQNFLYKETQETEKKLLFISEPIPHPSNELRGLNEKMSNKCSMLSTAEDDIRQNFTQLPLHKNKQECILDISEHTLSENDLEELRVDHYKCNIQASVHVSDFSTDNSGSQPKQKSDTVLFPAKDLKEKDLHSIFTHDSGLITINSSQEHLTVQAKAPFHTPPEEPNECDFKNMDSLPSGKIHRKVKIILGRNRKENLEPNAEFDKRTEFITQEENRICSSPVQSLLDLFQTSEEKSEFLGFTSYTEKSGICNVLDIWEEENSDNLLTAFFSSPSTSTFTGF
T1 sequence (O00311 whole entry): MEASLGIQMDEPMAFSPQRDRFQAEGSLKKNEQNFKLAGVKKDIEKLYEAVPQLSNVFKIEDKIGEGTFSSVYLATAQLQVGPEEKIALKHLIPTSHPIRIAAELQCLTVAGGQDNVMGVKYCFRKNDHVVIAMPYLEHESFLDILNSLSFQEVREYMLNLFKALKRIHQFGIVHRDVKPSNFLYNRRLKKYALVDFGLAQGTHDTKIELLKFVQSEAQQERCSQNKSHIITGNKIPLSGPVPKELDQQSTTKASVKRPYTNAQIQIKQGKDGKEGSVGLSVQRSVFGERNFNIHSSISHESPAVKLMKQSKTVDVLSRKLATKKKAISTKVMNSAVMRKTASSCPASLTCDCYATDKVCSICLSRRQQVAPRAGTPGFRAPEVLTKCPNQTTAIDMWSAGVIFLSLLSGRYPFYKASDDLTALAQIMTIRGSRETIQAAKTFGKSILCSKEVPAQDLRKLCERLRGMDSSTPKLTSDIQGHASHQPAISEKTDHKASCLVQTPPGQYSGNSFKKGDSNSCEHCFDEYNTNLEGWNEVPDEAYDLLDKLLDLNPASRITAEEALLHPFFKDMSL

[3] = target: T1, CDC7/DBF4 (Cell division cycle 7-related protein kinase/Activator of S phase kinase); assay: Inhibition of human recombinant Cdc7/Dbf4 by HTRF assay
[4] = Permeability in human Caco-2 cells; format: ADME, cell-based; settings: read-out: permeability
RKO = assay: Cytotoxicity against human RKO cells MTT assay; format: functional, cell-based
Method in brief: (§1)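 MTT viability assay on human colon cancer cell lines exposed in vitro across a compound concentration range. IC50 was taken from the dose-response.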

[5] = Inhibition of human CDK4/Cyclin D by IMAP assay
[6] = target: Cyclin-dependent kinase 2 (Homo sapiens, UniProt P24941); assay: Inhibition of human CDK2/Cyclin E by IMAP assay
[7] = target: Protein kinase C delta type (Homo sapiens, UniProt Q05655); assay: Inhibition of human PKCdelta by IMAP assay
Chain of Protein kinase C delta type (Q05655 whole entry): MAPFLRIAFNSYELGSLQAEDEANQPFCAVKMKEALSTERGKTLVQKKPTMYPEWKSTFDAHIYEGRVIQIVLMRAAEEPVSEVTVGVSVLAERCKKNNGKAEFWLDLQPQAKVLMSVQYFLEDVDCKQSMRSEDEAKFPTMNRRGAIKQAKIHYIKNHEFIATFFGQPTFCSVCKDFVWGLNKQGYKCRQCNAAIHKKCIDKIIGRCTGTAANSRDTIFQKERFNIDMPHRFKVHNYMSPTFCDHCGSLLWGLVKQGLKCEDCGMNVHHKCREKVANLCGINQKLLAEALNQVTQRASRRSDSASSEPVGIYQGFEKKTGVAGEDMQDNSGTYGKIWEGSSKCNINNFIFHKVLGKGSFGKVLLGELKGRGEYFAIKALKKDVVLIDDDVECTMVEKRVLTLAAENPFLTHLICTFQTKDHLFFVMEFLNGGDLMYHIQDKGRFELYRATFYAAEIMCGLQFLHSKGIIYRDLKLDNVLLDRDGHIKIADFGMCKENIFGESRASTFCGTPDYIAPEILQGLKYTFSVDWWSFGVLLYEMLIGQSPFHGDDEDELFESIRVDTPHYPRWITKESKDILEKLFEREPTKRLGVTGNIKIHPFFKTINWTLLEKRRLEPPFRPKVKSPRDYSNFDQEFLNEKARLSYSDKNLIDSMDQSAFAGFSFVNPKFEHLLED

[8] = target: Cyclin-dependent kinase 1/cyclin B1 (Homo sapiens, UniProt P06493); assay: Inhibition of human CDK1/Cyclin B by IMAP assay; format: protein-complex assay
Chain of Cyclin-dependent kinase 1/cyclin B1 (P06493 whole entry): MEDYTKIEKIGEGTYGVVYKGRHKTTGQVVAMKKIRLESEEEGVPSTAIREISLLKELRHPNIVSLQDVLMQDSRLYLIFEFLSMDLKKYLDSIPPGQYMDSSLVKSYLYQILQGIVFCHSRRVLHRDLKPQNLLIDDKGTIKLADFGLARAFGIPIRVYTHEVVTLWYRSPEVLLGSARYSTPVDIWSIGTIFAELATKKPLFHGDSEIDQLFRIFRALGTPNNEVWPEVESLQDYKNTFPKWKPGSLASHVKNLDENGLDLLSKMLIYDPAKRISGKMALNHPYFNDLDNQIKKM
Chain of Cyclin-dependent kinase 1/cyclin B1 (P14635 whole entry, further chain): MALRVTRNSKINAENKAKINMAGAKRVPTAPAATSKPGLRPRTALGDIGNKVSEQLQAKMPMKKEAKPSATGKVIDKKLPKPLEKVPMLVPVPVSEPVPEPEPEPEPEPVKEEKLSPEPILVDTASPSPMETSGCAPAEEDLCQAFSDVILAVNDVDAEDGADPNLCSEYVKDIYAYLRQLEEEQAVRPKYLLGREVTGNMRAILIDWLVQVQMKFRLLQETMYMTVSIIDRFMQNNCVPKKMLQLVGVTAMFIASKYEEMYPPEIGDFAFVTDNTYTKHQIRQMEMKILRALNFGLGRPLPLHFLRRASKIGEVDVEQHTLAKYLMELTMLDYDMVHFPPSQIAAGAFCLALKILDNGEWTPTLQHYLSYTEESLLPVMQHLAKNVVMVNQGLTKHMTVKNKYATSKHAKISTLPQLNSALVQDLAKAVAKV

SW480 = assay: Cytotoxicity against human SW480 cells MTT assay; format: functional, cell-based; method in brief: as §1
[9] = target: T2, Serine/threonine-protein kinase Sgk1 (Homo sapiens, UniProt O00141); assay: Inhibition of human SGK by IMAP assay
T2 sequence (O00141 whole entry): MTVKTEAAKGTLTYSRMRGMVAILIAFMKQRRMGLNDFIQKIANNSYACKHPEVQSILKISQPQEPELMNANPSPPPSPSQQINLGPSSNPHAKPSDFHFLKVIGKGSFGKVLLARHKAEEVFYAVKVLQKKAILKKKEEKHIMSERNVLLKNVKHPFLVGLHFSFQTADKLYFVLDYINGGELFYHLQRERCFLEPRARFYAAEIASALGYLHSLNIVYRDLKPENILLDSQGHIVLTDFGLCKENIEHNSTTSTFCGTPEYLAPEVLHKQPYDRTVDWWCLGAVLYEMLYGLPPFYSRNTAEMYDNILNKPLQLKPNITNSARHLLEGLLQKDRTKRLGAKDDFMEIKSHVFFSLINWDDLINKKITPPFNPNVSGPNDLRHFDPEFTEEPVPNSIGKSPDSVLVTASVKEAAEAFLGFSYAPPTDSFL

HCT-116 = assay: Cytotoxicity against human HCT116 cells MTT assay; format: functional, cell-based; method in brief: as §1
[10] = target: Mitogen-activated protein kinase 1 (Homo sapiens, UniProt P28482); assay: Inhibition of human ERK2 by IMAP assay
Chain of Mitogen-activated protein kinase 1 (P28482 whole entry): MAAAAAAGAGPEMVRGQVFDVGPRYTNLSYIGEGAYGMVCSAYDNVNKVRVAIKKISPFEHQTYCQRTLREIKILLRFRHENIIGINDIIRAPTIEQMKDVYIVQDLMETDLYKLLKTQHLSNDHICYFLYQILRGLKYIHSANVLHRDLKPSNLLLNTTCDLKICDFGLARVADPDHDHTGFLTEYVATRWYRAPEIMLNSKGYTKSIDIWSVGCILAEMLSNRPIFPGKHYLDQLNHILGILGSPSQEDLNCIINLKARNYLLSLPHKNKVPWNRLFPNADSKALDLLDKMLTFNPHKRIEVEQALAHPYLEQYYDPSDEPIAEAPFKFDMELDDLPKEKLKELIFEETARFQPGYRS

[11] = target: Protein kinase C alpha type (Homo sapiens, UniProt P17252); assay: Inhibition of human PKCalpha by IMAP assay
[12] = Inhibition of human PKA by IMAP assay
[13] = target: RAC-alpha serine/threonine-protein kinase (Homo sapiens, UniProt P31749); assay: Inhibition of human AKT by IMAP assay
Chain of RAC-alpha serine/threonine-protein kinase (P31749 whole entry): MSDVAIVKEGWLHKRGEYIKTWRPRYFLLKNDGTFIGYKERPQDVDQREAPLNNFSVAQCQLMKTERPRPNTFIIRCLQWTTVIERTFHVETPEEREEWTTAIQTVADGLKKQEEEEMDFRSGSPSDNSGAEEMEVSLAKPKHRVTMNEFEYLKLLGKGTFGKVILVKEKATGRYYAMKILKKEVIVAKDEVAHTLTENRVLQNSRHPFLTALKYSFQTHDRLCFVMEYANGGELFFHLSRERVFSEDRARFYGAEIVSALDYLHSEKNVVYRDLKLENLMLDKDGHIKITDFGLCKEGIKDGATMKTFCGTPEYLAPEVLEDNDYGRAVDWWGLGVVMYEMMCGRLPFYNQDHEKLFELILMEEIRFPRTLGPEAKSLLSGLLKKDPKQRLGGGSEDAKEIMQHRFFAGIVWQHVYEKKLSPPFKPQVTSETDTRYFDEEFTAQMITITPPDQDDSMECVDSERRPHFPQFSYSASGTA

[14] = target: Tyrosine-protein kinase Fyn (Homo sapiens, UniProt P06241); assay: Inhibition of human Fyn by IMAP assay
Chain of Tyrosine-protein kinase Fyn (P06241 whole entry): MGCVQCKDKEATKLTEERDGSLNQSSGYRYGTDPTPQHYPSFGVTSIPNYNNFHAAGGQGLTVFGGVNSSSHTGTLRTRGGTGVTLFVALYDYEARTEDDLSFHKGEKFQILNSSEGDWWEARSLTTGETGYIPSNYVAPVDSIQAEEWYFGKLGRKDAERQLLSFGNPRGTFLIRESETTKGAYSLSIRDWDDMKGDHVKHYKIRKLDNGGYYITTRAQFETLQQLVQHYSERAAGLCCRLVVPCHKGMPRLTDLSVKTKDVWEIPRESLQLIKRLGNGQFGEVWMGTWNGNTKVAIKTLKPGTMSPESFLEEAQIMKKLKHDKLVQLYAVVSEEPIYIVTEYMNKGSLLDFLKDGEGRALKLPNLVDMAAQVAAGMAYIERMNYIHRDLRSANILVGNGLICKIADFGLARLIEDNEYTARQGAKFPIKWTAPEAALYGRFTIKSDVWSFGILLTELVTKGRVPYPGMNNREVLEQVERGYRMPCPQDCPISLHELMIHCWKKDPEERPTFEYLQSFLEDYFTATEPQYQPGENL

[15] = target: CDC7/DBF4 (Cell division cycle 7-related protein kinase/Activator of S phase kinase) (Homo sapiens) (UniProt Q9UBU7+O00311); assay: Inhibition of Cdc7/Dbf4-mediated MCM2 phosphorylation in human HCT116 cells assessed as decrease in faster migration of protein at 20 uM after 18 hrs by Western blot analysis; format: cell-based; settings: HCT-116
Chain of CDC7/DBF4 (Cell division cycle 7-related protein kinase/Activator of S phase kinase) (Homo sapiens) (O00311 whole entry, looked up): as the sequence (O00311 whole entry) above
Chain of CDC7/DBF4 (Cell division cycle 7-related protein kinase/Activator of S phase kinase) (Homo sapiens) (Q9UBU7 whole entry, looked up): as the sequence (Q9UBU7 whole entry) above
Method in brief: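 HCT116 cells were arrested with 100 nM nocodazole for 16 h and mitotic cells were collected by shake-off and washed. The resulting G1 cells were incubated with 20 µM compound or DMSO for 18 h. MCM2 and phospho-MCM2 were read by Western blot.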

Ephrin type-B receptor 3 = target: T3, Ephrin type-B receptor 3 (Homo sapiens, UniProt P54753); assay: Inhibition of human EphB3 by IMAP assay
T3 sequence (P54753 whole entry): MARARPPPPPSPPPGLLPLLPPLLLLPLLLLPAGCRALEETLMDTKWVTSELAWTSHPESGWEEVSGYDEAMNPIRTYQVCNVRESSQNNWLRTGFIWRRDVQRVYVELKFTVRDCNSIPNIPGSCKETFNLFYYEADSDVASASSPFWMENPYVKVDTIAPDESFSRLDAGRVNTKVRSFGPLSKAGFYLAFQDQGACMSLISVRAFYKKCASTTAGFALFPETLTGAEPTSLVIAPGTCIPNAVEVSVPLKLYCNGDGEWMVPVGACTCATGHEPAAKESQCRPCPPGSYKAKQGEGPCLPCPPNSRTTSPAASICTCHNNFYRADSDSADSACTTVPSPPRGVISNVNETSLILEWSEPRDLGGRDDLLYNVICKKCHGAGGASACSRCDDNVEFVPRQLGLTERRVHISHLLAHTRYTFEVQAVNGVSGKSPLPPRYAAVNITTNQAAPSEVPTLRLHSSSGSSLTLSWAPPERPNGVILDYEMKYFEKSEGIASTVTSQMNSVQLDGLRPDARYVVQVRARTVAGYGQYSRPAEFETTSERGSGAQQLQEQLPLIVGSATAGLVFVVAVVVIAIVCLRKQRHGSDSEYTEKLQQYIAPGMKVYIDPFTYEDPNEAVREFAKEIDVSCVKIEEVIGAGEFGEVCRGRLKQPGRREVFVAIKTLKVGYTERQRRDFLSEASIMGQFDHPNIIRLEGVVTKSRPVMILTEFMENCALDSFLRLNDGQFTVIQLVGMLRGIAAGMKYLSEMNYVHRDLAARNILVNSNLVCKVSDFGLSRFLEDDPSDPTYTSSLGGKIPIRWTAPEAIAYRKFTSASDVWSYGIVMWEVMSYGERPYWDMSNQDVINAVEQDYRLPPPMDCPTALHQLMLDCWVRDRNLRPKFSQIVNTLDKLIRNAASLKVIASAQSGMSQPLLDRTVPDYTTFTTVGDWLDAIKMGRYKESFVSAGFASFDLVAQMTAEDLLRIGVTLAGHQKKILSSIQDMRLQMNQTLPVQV

Structure (SMILES): Cc1c2c(nc3sc4c(N)ncnc4c13)CCC2
- solubility [1]: < 0.03 mg/mL
- Ki [2]: 0.005 µM
- IC50 [3]: 0.05 µM
- Papp [4]: > 200 nm/s

Structure (SMILES): Nc1ncnc2c1sc1nc(C3CC3)cc(C(F)(F)F)c12
- solubility [1]: < 0.03 mg/mL
- Ki [2]: 0.4 µM
- IC50 [3]: 4 µM
- Papp [4]: > 200 nm/s

Structure (SMILES): Cc1c2c(nc3sc4c(N)ncnc4c13)CCCC2
- solubility [1]: < 0.03 mg/mL
- Ki [2]: 0.002 µM
- IC50 [3]: 0.02 µM
- Papp [4]: > 200 nm/s

Structure (SMILES): CNc1ncnc2c1sc1nc(C)cc(C)c12
- solubility [1]: < 0.03 mg/mL
- Ki [2]: > 3 µM
- IC50 [3]: > 30 µM
- Papp [4]: > 200 nm/s

Structure (SMILES): Cc1nc2sc3c(N)ncnc3c2c(C)c1C
- solubility [1]: < 0.03 mg/mL
- Ki [2]: 0.004 µM
- IC50 [3]: 0.04 µM
- Papp [4]: > 200 nm/s

Structure (SMILES): Cc1cc(C)c2c(n1)sc1c(N)ncnc12
- solubility [1]: < 0.03 mg/mL
- Papp [4]: > 200 nm/s

Structure (SMILES): Cc1cc(C)c2c(n1)sc1c(Nc3ccccc3)ncnc12
- solubility [1]: < 0.03 mg/mL
- Ki [2]: > 3 µM
- IC50 [3]: > 30 µM
- Papp [4]: > 200 nm/s

Structure (SMILES): CCOC(=O)c1cc2c(nc1C)sc1c(N)ncnc12
- solubility [1]: < 0.03 mg/mL
- Ki [2]: 1 µM
- IC50 [3]: 10 µM
- Papp [4]: > 200 nm/s

Structure (SMILES): Cc1cc(C)c2c(n1)sc1c(N(C)C)ncnc12
- solubility [1]: < 0.03 mg/mL
- Ki [2]: > 3 µM
- IC50 [3]: > 30 µM
- Papp [4]: > 200 nm/s

Structure (SMILES): Nc1ncnc2c1sc1ncccc12
- solubility [1]: < 0.03 mg/mL
- Ki [2]: 1.2 µM
- IC50 [3]: 12 µM
- Papp [4]: > 200 nm/s

Structure (SMILES): Cc1nc2sc3c(N)ncnc3c2c2c1CCC2
- solubility [1]: < 0.03 mg/mL
- Ki [2]: 0.003 µM
- IC50 [3]: 0.03 µM
- Papp [4]: > 200 nm/s

Structure (SMILES): Cc1nc2sc3c(N)ncnc3c2c2c1CCCC2
- solubility [1]: < 0.03 mg/mL
- Ki [2]: 0.0005 µM
- IC50 [3]: 0.005 µM
- Papp [4]: > 200 nm/s

Structure (SMILES): CCc1c(C)nc2sc3c(N)ncnc3c2c1C
- solubility [1]: < 0.03 mg/mL
- Ki [2]: 0.001 µM
- IC50 [3]: 0.01 µM
- Papp [4]: > 200 nm/s

Structure (SMILES): Nc1ncnc2c1sc1ncc(-c3ccccc3)cc12
- solubility [1]: < 0.03 mg/mL
- Ki [2]: 0.9 µM
- IC50 [3]: 9 µM
- Papp [4]: > 200 nm/s

Structure (SMILES): C=CCc1c(C)nc2sc3c(N)ncnc3c2c1C
- IC50 (RKO): 6.6 µM
- Ki [5]: > 5 µM
- Ki [6]: > 5 µM
- Ki [7]: > 5 µM
- solubility [1]: < 0.03 mg/mL
- Ki [8]: > 5 µM
- IC50 (SW480): 9.6 µM
- Ki [9]: > 5 µM
- IC50 (HCT-116): 8.3 µM
- Ki [10]: > 5 µM
- Ki [2]: 0.002 µM
- Ki [11]: > 5 µM
- Ki [12]: 1.1 µM
- IC50 [3]: 0.02 µM
- Ki [13]: > 5 µM
- Papp [4]: > 200 nm/s
- Ki [14]: > 5 µM
- Activity [15]: Active
- Ki (Ephrin type-B receptor 3): > 5 µM

Structure (SMILES): Cc1nc2sc3c(N)ncnc3c2c(C)c1Cc1ccccc1
- solubility [1]: < 0.03 mg/mL
- Ki [2]: 0.2 µM
- IC50 [3]: 2 µM
- Papp [4]: > 200 nm/s
